{"source": "ChEMBL document CHEMBL1671761", "about": "“Preclinical characterization of BI 201335, a C-terminal carboxylic acid inhibitor of the hepatitis C virus NS3-NS4A protease” (Antimicrob Agents Chemother, 2010)", "key": {"[1]": {"target": "Trypsin (Homo sapiens) (UniProt P07477+P07478+P35030)", "experiment": "Inhibition of human trypsin at 10 uM", "format": "protein assay"}, "[2]": {"experiment": "AUC (0 to infinity) in rat at 5 mg/kg, po", "format": "ADME, organism-based", "parameters": "time infinity, dose 5 mg/kg, route oral", "conditions": "plasma", "outline": "(§1)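 Single oral dose of 5 mg/kg in 0.5% Methocel with 0.3% Tween 80 (10 ml/kg) to fasted male animals: Sprague-Dawley rats (275-300 g, overnight fast with 10% dextrose water), rhesus monkeys, beagle dogs. Rat blood from cannulated carotid at 0-8 h, pooled from 3 rats per time point; monkey/dog n=3. Plasma solid-phase extracted, LC-MS/MS at m/z 869.3; noncompartmental analysis.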"}, "[3]": {"target": "Caspase-1 (Homo sapiens) (UniProt P29466)", "sequence (P29466 120-297 limits assumed)": "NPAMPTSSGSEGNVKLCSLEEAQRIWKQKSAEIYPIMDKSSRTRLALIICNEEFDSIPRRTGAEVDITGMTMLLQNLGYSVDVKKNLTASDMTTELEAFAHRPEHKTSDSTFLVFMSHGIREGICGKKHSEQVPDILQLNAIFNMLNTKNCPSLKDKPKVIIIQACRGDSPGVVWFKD", "sequence (P29466 317-404 limits assumed)": "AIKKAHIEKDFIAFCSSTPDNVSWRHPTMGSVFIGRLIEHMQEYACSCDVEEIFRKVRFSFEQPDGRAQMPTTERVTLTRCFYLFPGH", "experiment": "Inhibition of human caspase-1 at 10 uM"}, "[4]": {"target": "Plasma kallikrein (Homo sapiens) (UniProt P03952)", "sequence (P03952 20-390 limits assumed)": "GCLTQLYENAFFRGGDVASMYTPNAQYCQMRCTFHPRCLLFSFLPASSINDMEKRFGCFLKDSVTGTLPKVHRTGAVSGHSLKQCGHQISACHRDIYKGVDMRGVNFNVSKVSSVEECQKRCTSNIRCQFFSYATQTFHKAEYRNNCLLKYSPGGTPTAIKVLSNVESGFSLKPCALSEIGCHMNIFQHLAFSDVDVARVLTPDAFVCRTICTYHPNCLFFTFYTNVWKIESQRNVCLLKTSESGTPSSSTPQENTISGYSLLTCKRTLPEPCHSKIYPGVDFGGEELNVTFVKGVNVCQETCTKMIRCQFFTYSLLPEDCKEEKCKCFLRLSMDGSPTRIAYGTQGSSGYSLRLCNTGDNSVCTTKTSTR", "sequence (P03952 391-638 limits assumed)": "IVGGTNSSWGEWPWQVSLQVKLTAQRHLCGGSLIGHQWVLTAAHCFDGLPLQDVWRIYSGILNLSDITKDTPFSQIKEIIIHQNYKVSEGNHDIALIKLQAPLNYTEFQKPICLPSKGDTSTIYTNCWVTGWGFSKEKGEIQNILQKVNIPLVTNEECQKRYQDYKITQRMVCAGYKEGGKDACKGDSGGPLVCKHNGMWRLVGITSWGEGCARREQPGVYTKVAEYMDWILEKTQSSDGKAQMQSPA", "experiment": "Inhibition of human kallikrein at 10 uM"}, "[5]": {"target": "Protein kinase C (PKC) (Rattus norvegicus) (UniProt P05696+P68403+P09216+P63319+P09215+Q64617+Q9WTQ0+P09217)", "experiment": "Inhibition of rat PKC at 10 uM"}, "[6]": {"target": "Neprilysin (Homo sapiens) (UniProt P08473)", "experiment": "Inhibition of human neutral endopeptidase from HUV-EC-C cells at 10 uM by fluorimetry"}, "[7]": {"target": "Beta-secretase 1 (Homo sapiens) (UniProt P56817)", "sequence (P56817 whole entry)": "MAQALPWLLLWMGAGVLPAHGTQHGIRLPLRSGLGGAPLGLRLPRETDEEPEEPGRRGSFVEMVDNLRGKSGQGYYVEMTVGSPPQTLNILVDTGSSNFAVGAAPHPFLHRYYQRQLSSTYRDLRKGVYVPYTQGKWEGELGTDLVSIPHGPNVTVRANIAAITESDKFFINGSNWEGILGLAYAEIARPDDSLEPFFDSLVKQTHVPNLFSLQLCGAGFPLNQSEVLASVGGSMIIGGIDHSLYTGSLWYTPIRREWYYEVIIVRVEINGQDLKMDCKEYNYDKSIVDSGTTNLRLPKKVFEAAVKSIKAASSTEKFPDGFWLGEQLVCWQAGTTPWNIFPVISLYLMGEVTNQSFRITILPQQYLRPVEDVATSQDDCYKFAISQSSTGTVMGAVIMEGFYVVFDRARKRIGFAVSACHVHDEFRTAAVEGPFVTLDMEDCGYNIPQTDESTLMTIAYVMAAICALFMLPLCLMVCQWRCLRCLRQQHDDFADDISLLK", "experiment": "Inhibition of human recombinant BACE-1 at 10 uM"}, "[8]": {"target": "Angiotensin-converting enzyme (Oryctolagus cuniculus) (UniProt P12822)", "experiment": "Inhibition of rabbit ACE at 10 uM"}, "[9]": {"target": "Adenosine receptor A1 (Homo sapiens) (UniProt P30542)", "experiment": "Inhibition of human adenosine A1 receptor at 10 uM"}, "[10]": {"target": "Collagenase 3 (Homo sapiens) (UniProt P45452)", "experiment": "Inhibition of human MMP-13 at 10 uM"}, "[11]": {"species": "Rattus norvegicus", "experiment": "Inhibition of rat potassium channel-A at 10 uM"}, "[12]": {"species": "Rattus norvegicus", "experiment": "Inhibition of rat GABA-A receptor, agonist site at 10 uM", "format": "functional"}, "[13]": {"target": "Disintegrin and metalloproteinase domain-containing protein 17 (Homo sapiens) (UniProt P78536)", "experiment": "Inhibition of human TACE at 10 uM"}, "[14]": {"experiment": "AUC in dog at 5 mg/kg, po", "format": "ADME, organism-based, Canis lupus familiaris", "parameters": "dose 5 mg/kg, route oral", "conditions": "plasma", "outline": "as §1"}, "[15]": {"target": "Thromboxane A2 receptor (Homo sapiens) (UniProt P21731)", "experiment": "Inhibition of human Thromboxane A2 receptor at 10 uM"}, "[16]": {"target": "Prothrombin (Homo sapiens) (UniProt P00734)", "experiment": "Inhibition of human thrombin at 10 uM"}, "[17]": {"target": "Nitric oxide synthase 3 (Rattus norvegicus) (UniProt Q62600)", "sequence (Q62600 whole entry)": "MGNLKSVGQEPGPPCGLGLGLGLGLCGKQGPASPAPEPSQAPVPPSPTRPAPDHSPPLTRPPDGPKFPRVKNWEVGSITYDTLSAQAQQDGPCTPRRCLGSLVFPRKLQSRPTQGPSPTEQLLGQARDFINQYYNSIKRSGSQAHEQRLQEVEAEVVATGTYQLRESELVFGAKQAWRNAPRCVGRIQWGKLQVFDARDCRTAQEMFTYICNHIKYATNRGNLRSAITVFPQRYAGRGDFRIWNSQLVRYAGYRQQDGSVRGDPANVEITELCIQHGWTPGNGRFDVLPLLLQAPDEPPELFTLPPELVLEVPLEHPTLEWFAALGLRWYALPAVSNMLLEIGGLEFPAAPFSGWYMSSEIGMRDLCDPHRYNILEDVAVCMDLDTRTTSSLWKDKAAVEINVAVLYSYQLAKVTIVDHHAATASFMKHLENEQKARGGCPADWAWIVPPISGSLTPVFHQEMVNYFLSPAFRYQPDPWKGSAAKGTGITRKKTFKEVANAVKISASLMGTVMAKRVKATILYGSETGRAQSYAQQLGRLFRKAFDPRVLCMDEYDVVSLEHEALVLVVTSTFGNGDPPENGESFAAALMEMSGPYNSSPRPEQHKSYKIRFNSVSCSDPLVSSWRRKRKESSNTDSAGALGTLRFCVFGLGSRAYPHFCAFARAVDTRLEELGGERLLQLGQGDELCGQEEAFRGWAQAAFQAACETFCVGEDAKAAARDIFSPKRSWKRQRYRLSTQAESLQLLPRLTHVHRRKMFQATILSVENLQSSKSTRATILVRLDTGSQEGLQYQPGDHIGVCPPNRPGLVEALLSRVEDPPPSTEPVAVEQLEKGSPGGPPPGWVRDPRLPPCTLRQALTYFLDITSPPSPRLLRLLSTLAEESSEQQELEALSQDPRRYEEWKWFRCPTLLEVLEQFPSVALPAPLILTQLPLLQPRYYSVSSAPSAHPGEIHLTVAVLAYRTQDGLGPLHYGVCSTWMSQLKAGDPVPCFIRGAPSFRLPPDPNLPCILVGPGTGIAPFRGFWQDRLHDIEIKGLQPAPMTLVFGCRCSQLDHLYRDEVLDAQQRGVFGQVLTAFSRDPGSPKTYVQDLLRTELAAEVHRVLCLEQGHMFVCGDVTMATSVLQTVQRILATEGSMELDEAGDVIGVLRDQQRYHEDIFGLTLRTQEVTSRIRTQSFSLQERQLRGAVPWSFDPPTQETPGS", "experiment": "Inhibition of rat cNOS at 10 uM"}, "[18]": {"experiment": "Mean retention time in Sprague-Dawley rat at 5 mg/kg, po", "format": "ADME, organism-based, Sparague-Dawley", "parameters": "dose 5 mg/kg, route oral", "conditions": "in vivo", "outline": "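Male Sprague-Dawley rats (275-300 g), fasted overnight with 10% dextrose water. Single oral dose in 0.5% Methocel/0.3% Tween 80 at 10 ml/kg. Carotid-cannula blood taken 0-8 h, with plasma from 3 rats pooled per time point. Solid-phase extraction, then LC-MS/MS at m/z 869.3 (LOQ 10 nM). Noncompartmental analysis.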"}, "[19]": {"target": "Matrix metalloproteinase-9 (Homo sapiens) (UniProt P14780)", "experiment": "Inhibition of human MMP-9 at 10 uM"}, "[20]": {"target": "5-hydroxytryptamine receptor 4 (Cavia porcellus) (UniProt O70528)", "experiment": "Inhibition of guinea pig 5-HT4 receptor at 10 uM"}, "[21]": {"target": "Nitric oxide synthase, inducible (Mus musculus) (UniProt P29477)", "sequence (P29477 whole entry)": "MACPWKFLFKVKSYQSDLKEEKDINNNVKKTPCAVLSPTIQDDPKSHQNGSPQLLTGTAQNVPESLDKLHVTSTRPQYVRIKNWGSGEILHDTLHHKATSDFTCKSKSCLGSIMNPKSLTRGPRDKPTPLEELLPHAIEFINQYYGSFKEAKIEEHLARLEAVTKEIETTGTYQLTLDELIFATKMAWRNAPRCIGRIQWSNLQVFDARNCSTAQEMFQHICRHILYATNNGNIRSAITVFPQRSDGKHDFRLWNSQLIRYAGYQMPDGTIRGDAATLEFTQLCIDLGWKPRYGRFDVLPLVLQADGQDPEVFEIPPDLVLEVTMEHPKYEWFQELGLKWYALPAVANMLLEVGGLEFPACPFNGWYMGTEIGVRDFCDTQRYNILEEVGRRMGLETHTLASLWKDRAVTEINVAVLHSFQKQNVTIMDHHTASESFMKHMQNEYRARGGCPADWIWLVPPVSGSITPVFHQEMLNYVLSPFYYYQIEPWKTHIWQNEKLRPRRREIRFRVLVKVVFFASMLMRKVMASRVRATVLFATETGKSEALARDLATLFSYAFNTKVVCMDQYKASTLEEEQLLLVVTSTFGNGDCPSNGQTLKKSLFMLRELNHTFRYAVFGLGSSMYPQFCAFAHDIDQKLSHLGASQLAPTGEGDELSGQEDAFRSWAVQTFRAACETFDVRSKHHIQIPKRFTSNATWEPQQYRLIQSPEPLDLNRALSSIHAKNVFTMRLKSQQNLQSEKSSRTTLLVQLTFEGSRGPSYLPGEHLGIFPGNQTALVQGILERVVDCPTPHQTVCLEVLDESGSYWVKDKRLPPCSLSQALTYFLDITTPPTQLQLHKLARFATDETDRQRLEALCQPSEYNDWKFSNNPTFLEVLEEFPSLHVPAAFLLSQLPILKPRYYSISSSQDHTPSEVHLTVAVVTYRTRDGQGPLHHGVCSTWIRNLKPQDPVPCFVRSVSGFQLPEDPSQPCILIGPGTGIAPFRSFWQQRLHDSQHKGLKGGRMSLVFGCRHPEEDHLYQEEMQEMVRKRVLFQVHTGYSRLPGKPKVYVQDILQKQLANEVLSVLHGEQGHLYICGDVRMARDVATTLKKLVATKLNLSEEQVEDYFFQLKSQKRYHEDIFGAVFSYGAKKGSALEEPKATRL", "experiment": "Inhibition of mouse iNOS at 10 uM"}, "[22]": {"target": "D(1B) dopamine receptor (Homo sapiens) (UniProt P21918)", "experiment": "Inhibition of human dopamine receptor 5 at 10 uM"}, "[23]": {"target": "Inositol 1,4,5-trisphosphate-gated calcium channel ITPR1 (Rattus norvegicus) (UniProt P29994)", "experiment": "Inhibition of rat IP3 receptor at 10 uM"}, "[24]": {"target": "Chymase (Homo sapiens) (UniProt P23946)", "experiment": "Inhibition of human chymase at 10 uM"}, "[25]": {"species": "Rattus norvegicus", "experiment": "Inhibition of rat opiate receptor at 10 uM"}, "[26]": {"species": "Cavia porcellus", "experiment": "Inhibition of guinea pig adenosine transporter at 10 uM"}, "[27]": {"experiment": "AUC in rat at 5 mg/kg, po", "format": "ADME, organism-based", "parameters": "dose 5 mg/kg, route oral", "conditions": "plasma", "outline": "as §1"}, "[28]": {"target": "D(2) dopamine receptor (Homo sapiens) (UniProt P14416)", "sequence (P14416 whole entry)": "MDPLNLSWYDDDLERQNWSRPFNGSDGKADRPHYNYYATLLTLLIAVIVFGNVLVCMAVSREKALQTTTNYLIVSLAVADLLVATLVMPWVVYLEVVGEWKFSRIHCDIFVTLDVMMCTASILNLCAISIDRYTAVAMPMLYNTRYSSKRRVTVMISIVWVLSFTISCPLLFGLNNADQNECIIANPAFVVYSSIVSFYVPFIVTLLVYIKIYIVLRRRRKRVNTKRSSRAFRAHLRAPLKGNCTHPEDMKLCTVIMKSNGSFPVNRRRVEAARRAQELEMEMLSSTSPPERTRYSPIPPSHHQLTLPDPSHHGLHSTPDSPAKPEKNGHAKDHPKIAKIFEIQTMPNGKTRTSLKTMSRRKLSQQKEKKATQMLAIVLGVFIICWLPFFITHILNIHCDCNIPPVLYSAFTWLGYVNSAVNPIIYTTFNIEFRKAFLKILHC", "experiment": "Inhibition of human dopamine receptor 2L at 10 uM"}, "[29]": {"target": "Neutrophil collagenase (Homo sapiens) (UniProt P22894)", "experiment": "Inhibition of human MMP-8 at 10 uM"}, "[30]": {"target": "Neutrophil elastase (Homo sapiens) (UniProt P08246)", "experiment": "Inhibition of human elastase, leukocyte at 10 uM"}, "[31]": {"tested_on": "Hepatitis C virus", "experiment": "Antiviral activity against HCV 2a infected in Huh7 cells assessed as inhibition of viral replication after 72 hrs by RT-PCR", "format": "functional, organism-based, Hepacivirus hominis", "conditions": "genotype 2a, Huh-7, 72 h", "outline": "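Infectious JFH1 virus (cell culture-adapted, core K74T and NS5A C2441S) was produced by transfecting transcribed RNA into Huh-7.5 cells. Huh-7.5 cells (1×10^4/well, seeded 24 h before) were infected with virus plus a nine-concentration compound series in 0.5% DMSO for 72 h. HCV RNA was quantified by real-time RT-PCR. Mean ± SD, ≥3 experiments.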"}, "[32]": {"target": "5-hydroxytryptamine receptor 2A (Rattus norvegicus) (UniProt P14842)", "experiment": "Inhibition of rat 5-HT2A receptor at 10 uM"}, "[33]": {"experiment": "Mean retention time in dog at 5 mg/kg, po", "format": "ADME, organism-based, Canis lupus familiaris", "parameters": "dose 5 mg/kg, route oral", "conditions": "in vivo", "outline": "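Fasted male beagle dogs (9.8-13.8 kg) given a single oral dose in 0.5% Methocel/0.3% Tween 80. Plasma taken by solid-phase extraction and measured by LC-MS/MS at m/z 869.3 (LOQ 50 nM). Noncompartmental analysis. Mean ± SE for three males.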"}, "[34]": {"experiment": "AUC (0 to infinity) in monkey at 5 mg/kg, po", "format": "ADME, organism-based, Macaca mulatta", "parameters": "time infinity, dose 5 mg/kg, route oral", "conditions": "rhesus monkey, plasma", "outline": "as §1"}, "[35]": {"target": "Histamine H2 receptor (Homo sapiens) (UniProt P25021)", "experiment": "Inhibition of human H2 receptor at 10 uM"}, "[36]": {"species": "Rattus norvegicus", "experiment": "Inhibition of rat 5-HT1 receptor at 10 uM"}, "[37]": {"target": "Neprilysin (Rattus norvegicus) (UniProt P07861)", "sequence (P07861 whole entry)": "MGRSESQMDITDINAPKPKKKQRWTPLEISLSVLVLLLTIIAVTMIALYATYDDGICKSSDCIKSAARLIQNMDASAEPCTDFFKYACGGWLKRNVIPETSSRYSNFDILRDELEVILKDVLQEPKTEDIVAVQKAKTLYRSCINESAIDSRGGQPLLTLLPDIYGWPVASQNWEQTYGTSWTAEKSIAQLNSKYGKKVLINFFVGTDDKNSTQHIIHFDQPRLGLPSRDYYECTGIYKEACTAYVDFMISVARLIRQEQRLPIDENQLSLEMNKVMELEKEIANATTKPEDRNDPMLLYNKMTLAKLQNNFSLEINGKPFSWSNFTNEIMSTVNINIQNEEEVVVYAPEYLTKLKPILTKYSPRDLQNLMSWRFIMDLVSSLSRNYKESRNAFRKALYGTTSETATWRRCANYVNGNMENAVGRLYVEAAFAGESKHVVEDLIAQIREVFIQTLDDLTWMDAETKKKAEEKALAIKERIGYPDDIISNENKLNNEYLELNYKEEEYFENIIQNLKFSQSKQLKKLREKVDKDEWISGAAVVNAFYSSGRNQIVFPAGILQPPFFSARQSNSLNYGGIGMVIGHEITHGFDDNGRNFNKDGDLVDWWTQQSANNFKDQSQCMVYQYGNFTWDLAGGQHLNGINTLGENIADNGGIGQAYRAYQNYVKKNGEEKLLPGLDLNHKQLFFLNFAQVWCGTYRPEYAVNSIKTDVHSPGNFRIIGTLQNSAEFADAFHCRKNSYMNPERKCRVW", "experiment": "Inhibition of rat neutral endopeptidase at 10 uM"}, "[38]": {"target": "Histamine H3 receptor (Homo sapiens) (UniProt Q9Y5N1)", "experiment": "Inhibition of human H3 receptor at 10 uM"}, "[39]": {"species": "Homo sapiens", "experiment": "Inhibition of human dopamine receptor 4.7 at 10 uM"}, "[40]": {"species": "Rattus norvegicus", "experiment": "Inhibition of rat potassium channel-V at 10 uM"}, "[41]": {"species": "Homo sapiens", "experiment": "Inhibition of human nicotinic acetylcholine receptor at 10 uM"}, "[42]": {"target": "Cathepsin B (Homo sapiens, UniProt P07858)", "experiment": "Inhibition of human cathepsin B at 10 uM"}, "[43]": {"target": "Coagulation factor X (Homo sapiens) (UniProt P00742)", "experiment": "Inhibition of human factor 10a at 10 uM"}}, "data": [{"smiles": "C=C[C@@H]1C[C@]1(NC(=O)[C@@H]1C[C@@H](Oc2cc(-c3csc(NC(=O)C(C)C)n3)nc3c(Br)c(OC)ccc23)CN1C(=O)[C@@H](NC(=O)OC1CCCC1)C(C)(C)C)C(=O)O", "values": [{"measurement": "inhibition", "setting": "[1]", "result": 2, "unit": "%"}, {"measurement": "AUC(0-inf)", "setting": "[2]", "result": 1.63, "unit": "µM·h"}, {"measurement": "inhibition", "setting": "[3]", "result": 13, "unit": "%"}, {"measurement": "inhibition", "setting": "[4]", "result": 0, "unit": "%"}, {"measurement": "inhibition", "setting": "[5]", "result": 15, "unit": "%"}, {"measurement": "inhibition", "setting": "[6]", "result": 14, "unit": "%"}, {"measurement": "inhibition", "setting": "[7]", "result": 74, "unit": "%"}, {"measurement": "inhibition", "setting": "[8]", "result": 5, "unit": "%"}, {"measurement": "inhibition", "setting": "[9]", "result": 2, "unit": "%"}, {"measurement": "inhibition", "setting": "[10]", "result": 5, "unit": "%"}, {"measurement": "inhibition", "setting": "[11]", "result": 10, "unit": "%"}, {"measurement": "inhibition", "setting": "[12]", "result": 16, "unit": "%"}, {"measurement": "inhibition", "setting": "[13]", "result": 77, "unit": "%"}, {"measurement": "AUC", "setting": "[14]", "result": 13, "unit": "µM·h"}, {"measurement": "inhibition", "setting": "[15]", "result": 47, "unit": "%"}, {"measurement": "inhibition", "setting": "[16]", "result": 9, "unit": "%"}, {"measurement": "inhibition", "setting": "[17]", "result": 7, "unit": "%"}, {"measurement": "MRT", "setting": "[18]", "result": 3.18, "unit": "h"}, {"measurement": "inhibition", "setting": "[19]", "result": 13, "unit": "%"}, {"measurement": "inhibition", "setting": "[20]", "result": 18, "unit": "%"}, {"measurement": "inhibition", "setting": "[21]", "result": 0, "unit": "%"}, {"measurement": "inhibition", "setting": "[22]", "result": 11, "unit": "%"}, {"measurement": "inhibition", "setting": "[23]", "result": 0, "unit": "%"}, {"measurement": "inhibition", "setting": "[24]", "result": 11, "unit": "%"}, {"measurement": "inhibition", "setting": "[25]", "result": 26, "unit": "%"}, {"measurement": "inhibition", "setting": "[26]", "result": 23, "unit": "%"}, {"measurement": "AUC", "setting": "[27]", "result": 1.55, "unit": "µM·h"}, {"measurement": "inhibition", "setting": "[28]", "result": 1, "unit": "%"}, {"measurement": "inhibition", "setting": "[29]", "result": 6, "unit": "%"}, {"measurement": "inhibition", "setting": "[30]", "result": 3, "unit": "%"}, {"measurement": "EC50", "setting": "[31]", "result": 43, "unit": "nM"}, {"measurement": "inhibition", "setting": "[32]", "result": 7, "unit": "%"}, {"measurement": "MRT", "setting": "[33]", "result": 3.7, "unit": "h"}, {"measurement": "AUC(0-inf)", "setting": "[34]", "result": 8.3, "unit": "µM·h"}, {"measurement": "inhibition", "setting": "[35]", "result": 21, "unit": "%"}, {"measurement": "inhibition", "setting": "[36]", "result": 10, "unit": "%"}, {"measurement": "inhibition", "setting": "[37]", "result": 11, "unit": "%"}, {"measurement": "inhibition", "setting": "[38]", "result": 5, "unit": "%"}, {"measurement": "inhibition", "setting": "[39]", "result": 0, "unit": "%"}, {"measurement": "inhibition", "setting": "[40]", "result": 7, "unit": "%"}, {"measurement": "inhibition", "setting": "[41]", "result": 22, "unit": "%"}, {"measurement": "inhibition", "setting": "[42]", "result": 22, "unit": "%"}, {"measurement": "inhibition", "setting": "[43]", "result": 5, "unit": "%"}]}]}
